Assay [1] relates to A549. The assay is described as follows: Growth inhibition of human A549 cells after 72 hrs by MTT assay. Particulars: A549, 72 h. The class given is functional, cell-based. The procedure, abridged:
(§1)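 MTT colorimetric growth assay. Cells are seeded at 10,000–40,000 cells/mL depending on cell type and allowed to plate for 24 h, then cultured 72 h with or without compound. Formazan from mitochondrial MTT reduction is read spectrophotometrically at 570 nm (reference 630 nm). IC50 is the growth-inhibitory concentration.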
A general note: Tetrazolium assays rely on reduction of a dye to a coloured formazan, in cell work by metabolically active cells.

Assay [2] is described as follows: Growth inhibition of human U373 cells after 72 hrs by MTT assay. It is filed as functional, cell-based, U-373MG ATCC. To be noted: U373 MG. The gist of the method: as §1
The test system of assay [3] is PC-3. The assay is described as follows: Growth inhibition of human PC3 cells after 72 hrs by MTT assay. The class given is functional, cell-based. To be noted: PC-3, 72 h. The procedure, abridged:
as §1

Assay [4] relates to SK-MEL. The assay is described as follows: Growth inhibition of human SK-MEL cells after 72 hrs by MTT assay. The class given is functional, cell-based. The gist of the method: as §1
Assay [5] concerns MCF7. The assay is described as follows: Growth inhibition of human MCF7 cells after 72 hrs by MTT assay. To be noted: MCF7, 72 h. The class given is functional, cell-based. The gist of the method: as §1
A short description of assay [6]: Growth inhibition of human OE21 cells after 72 hrs by MTT assay. The class given is functional, cell-based. Particulars: OE21, 72 h. The gist of the method: as §1
In assay [7] the test system is U-373MG ATCC. The assay is described as follows: Anticancer activity against human U373 cells assessed as reduction in cell proliferation at 5 uM for 3 days by quantitative video microscopy relative to control. It is filed as functional, cell-based. The procedure, abridged: (§2)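 U373 glioblastoma cells filmed by computer-assisted phase-contrast (quantitative videomicroscopy) over three days of culture with or without compound. Cell population growth is judged from morphology: reduced proliferation is taken as cytostatic effect, direct cell killing as cytotoxic effect, and round-shaped cells as cell death. Comparison is against untreated control.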

The test system of assay [8] is U-373MG ATCC. The assay is described as follows: Anticancer activity against human U373 cells assessed as cell death at 5 uM for 3 days by quantitative video microscopy. It is filed as functional, cell-based. The gist of the method:
as §2

Assay [9] concerns U-373MG ATCC. Briefly: Cytostatic activity against human U373 cells assessed as decrease in mitosis duration at 5 uM after 3 days by quantitative video microscopy relative to control. It is filed as functional, cell-based. The gist of the method: (§3)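 Human U373 glioblastoma cultures are recorded by quantitative videomicroscopy with or without compound. In-house software scores mitosis duration (min) and mitosis number, with number normalized to initial cell count at t = 0 h. Values are compared with untreated control.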

Assay [10] relates to U-373MG ATCC. The assay is described as follows: Anticancer activity against human U373 cells assessed as reduction in cell proliferation at 10 uM for 3 days by quantitative video microscopy relative to control. It is filed as functional, cell-based. The procedure, abridged: as §2
Assay [11] deals with U-373MG ATCC. The assay is described as follows: Anticancer activity against human U373 cells assessed as cell death at 10 uM for 3 days by quantitative video microscopy. It is filed as functional, cell-based. The gist of the method:
as §2

Assay [12] has as its system U-373MG ATCC. Briefly: Cytostatic activity against human U373 cells assessed as increase in mitosis duration at 10 uM after 3 days by quantitative video microscopy relative to control. The class given is functional, cell-based. The procedure, abridged:
as §3

Calls of active or inactive are those of the source. The rule behind the calls is not given here.

As usually defined, the IC50 is the concentration that inhibits the measured activity by half. Read a low IC50 as inhibition by little substance. In the case of `CC(C)=CCOc1ccc(C2CC2C(=O)NNC(=O)c2ccncc2)cc1` (stereo not drawn), the concentration for half-maximal inhibition (IC50) in assay [1], in [2] and in assay [3] was > 100 µM each time.
For `O=C(NNc1nncc2ccccc12)C1CC1c1ccc(OC(F)(F)F)cc1` (stereo not drawn), the IC50 is 29 µM in assay [4]; 87 µM in assay [1]; 85 µM in assay [2]; 54 µM in assay [5]; 92 µM in assay [3]; 42 µM in assay [6].
Consider `CCOc1ccc(C2CC2c2nnc3c4ccccc4cnn23)cc1` (stereo not drawn), for which the IC50 in assay [1] is 66 µM; in [2] it was 44 µM; in assay [3], > 100 µM.
In the same order, the values of `O=C(NNC(=O)C1CC1c1ccc(OC(F)(F)F)cc1)c1ccncc1` (stereo not drawn) are 56 µM, 37 µM and > 100 µM.
As to `CCOc1ccc(C2CC2C(=O)NNc2nncc3ccccc23)cc1` (stereo not drawn), the IC50 in assay [1] was > 100 µM; in assay [2] it was 91 µM; in assay [3], 94 µM.
Take `CC(C)=CCC/C(C)=C/COc1ccc(C2CC2c2nnc3c4ccccc4cnn23)cc1` (stereo not drawn): the concentration for half-maximal inhibition (IC50) came out at 72 µM in [4]; 45 µM in assay [1]; 63 µM in assay [2]; 9 µM in assay [5]; 8 µM in assay [3]; 5 µM in assay [6].
Consider `FC(F)(F)COc1ccc(C2CC2c2nnc3c4ccccc4cnn23)cc1` (stereo not drawn), for which the IC50 in [4] turned out to be 29 µM; in assay [1] it was 64 µM; in assay [2], 58 µM; in assay [5], 37 µM; in assay [3], 38 µM; in [6] it was 9 µM.
As to `O=C(NNc1nncc2ccccc12)C1CC1c1ccc(OCC(F)(F)F)cc1` (stereo not drawn), the IC50 in [4] is 29 µM; in [1] it was 48 µM; in [2], 25 µM; in [5], 8 µM; in assay [3] it was 67 µM; in assay [6], 17 µM.
In the case of `CC(C)=CCC/C(C)=C/COc1ccc(C2CC2C(=O)NNC(=O)c2ccncc2)cc1` (stereo not drawn), the results for the half-inhibitory concentration (IC50) in [1], in [2] and in assay [3] were 78 µM, 84 µM and > 100 µM, respectively.
Consider `CC(C)=CCOc1ccc(C2CC2c2nnc3c4ccccc4cnn23)cc1` (stereo not drawn), for which the result in assay [7] and in assay [9] was Active. For the same compound, in assay [8], the result was inactive. The IC50 was 26 µM in assay [4]; 56 µM in [1]; 4 µM in assay [2]; 19 µM in [5]; 22 µM in assay [3]; 8 µM in assay [6].
In the case of `COc1ccc(C2CC2c2nnc3c4ccccc4cnn23)cc1` (stereo not drawn), the IC50 in assay [4] was 40 µM; in assay [1], 40 µM; in [2], 28 µM; in assay [5], 29 µM; in assay [3] it was 29 µM; in [6] it was 26 µM.
As to `COc1ccc(C2CC2C(=O)NNC(=O)c2ccncc2)cc1` (stereo not drawn), the half-inhibitory concentration (IC50) in [1], in assay [2] and in assay [3] was > 100 µM each time.
Regarding `CC(C)=CCC/C(C)=C/COc1ccc(C2CC2C(=O)NNc2nncc3ccccc23)cc1` (stereo not drawn), the IC50 in assay [4] amounted to 25 µM; in assay [1] it was 36 µM; in [2] it was 9 µM; in assay [5] it was 23 µM; in assay [3], 24 µM; in assay [6], 9 µM. Moreover, the result in assay [10] and in assay [12] was Active. Further, the result in [11] was inactive.
As for `FC(F)(F)Oc1ccc(C2CC2c2nnc3c4ccccc4cnn23)cc1` (stereo not drawn), the concentration for half-maximal inhibition (IC50) in assay [4] is 57 µM; in assay [1], 37 µM; in assay [2], 37 µM; in assay [5], 37 µM; in assay [3] it was 49 µM; in assay [6], 30 µM.
As for `CCOc1ccc(C2CC2C(=O)NNC(=O)c2ccncc2)cc1` (stereo not drawn), the IC50 in [1] is 43 µM; in [2], 63 µM; in assay [3], > 100 µM.
In the case of `O=C(NNC(=O)C1CC1c1ccc(OCC(F)(F)F)cc1)c1ccncc1` (stereo not drawn), the IC50 stood at 81 µM in assay [4]; 10 µM in [1]; 19 µM in [2]; 34 µM in assay [5]; 44 µM in assay [3]; 31 µM in assay [6].
For `CC(C)=CCOc1ccc(C2CC2C(=O)NNc2nncc3ccccc23)cc1` (stereo not drawn), the IC50 is 67 µM in assay [4]; 82 µM in assay [1]; 81 µM in assay [2]; 69 µM in assay [5]; 81 µM in assay [3]; 38 µM in [6].
As to `COc1ccc(C2CC2C(=O)NNc2nncc3ccccc23)cc1` (stereo not drawn), the IC50 in assay [4] stood at 68 µM; in [1] it was 96 µM; in [2], 83 µM; in [5], 72 µM; in assay [3], 64 µM; in assay [6], 48 µM.

The values above are taken from ChEMBL document CHEMBL1156155, “Synthesis and anticancer activity evaluation of 2(4-alkoxyphenyl)cyclopropyl hydrazides and triazolo phthalazines” (Bioorg Med Chem, 2010).
